Screens from PubChem.
Rows were chosen to be rich in hits. Some 5.7% of all compounds tested hit in one or more screens of this group.
Calb FLC: C. albicans growth inhibition with fluconazole, primary screen, CaCi-2 strain, Alamar Blue fluorescence; growth inhibition, % (no concentration beside the values); AID 1979, 2009; 300,000 tested, 0.57% active; C. albicans CaCi-2 (fluconazole-resistant clinical isolate) + fluconazole, 48 h;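 active means growth inhibition above about 58% in most replicates, limit read from the data, passing the limit was not always enough; inconclusive means exactly half the replicates above a set limit; inactive means most replicates below a set limit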;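 further: all wells also contain fluconazole at 8 µg/ml as a sub-toxic cotreatment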
SKKanGAS inh: S. pyogenes SKKanGAS growth inhibitors in kanamycin, primary screen, streptokinase expression inhibitor project, SKKanGAS strain, BacTiter-Glo luminescence; 6 h; inhibition, % at 7.5 µM; 300,000 tested, 1.3% active; AID 1662, 2009;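 active means mean replicate score, as percent of positive control median, at least 50; inconclusive means mean below 50 but one replicate at or above 50; inactive means mean and every replicate below 50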;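 further: strain carries kanamycin resistance gene driven by streptokinase promoter and grows in 40 µg/ml kanamycin; loss of luminescence reflects streptokinase promoter inhibition or plain growth inhibition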
CSC inhib: cancer stem cell viability inhibitors, primary screen, luminescence | cancer stem cell-like cells viability | inhibition, % at 7.5 µM | 300,000 tested, 1.1% active; in the data active means inhibition above about 75%; inconclusive means no clear call, values can overlap the other calls; tested in HMLE shEcad cells
Mdm2 MdmX PPI: inhibitors of human Mdm2-MdmX association, primary screen, cell-based, luminescence, split luciferase, SaOS-2, uHTS. SaOS-2 split-luciferase Mdm2/MdmX complementation. inhibition, % at 8 µM. 330,000 tested, 3% active. AID 485346, 2010;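 active means inhibition of at least 50% at 8 µM in the primary screen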
Target sequence (O15151 whole entry, looked up): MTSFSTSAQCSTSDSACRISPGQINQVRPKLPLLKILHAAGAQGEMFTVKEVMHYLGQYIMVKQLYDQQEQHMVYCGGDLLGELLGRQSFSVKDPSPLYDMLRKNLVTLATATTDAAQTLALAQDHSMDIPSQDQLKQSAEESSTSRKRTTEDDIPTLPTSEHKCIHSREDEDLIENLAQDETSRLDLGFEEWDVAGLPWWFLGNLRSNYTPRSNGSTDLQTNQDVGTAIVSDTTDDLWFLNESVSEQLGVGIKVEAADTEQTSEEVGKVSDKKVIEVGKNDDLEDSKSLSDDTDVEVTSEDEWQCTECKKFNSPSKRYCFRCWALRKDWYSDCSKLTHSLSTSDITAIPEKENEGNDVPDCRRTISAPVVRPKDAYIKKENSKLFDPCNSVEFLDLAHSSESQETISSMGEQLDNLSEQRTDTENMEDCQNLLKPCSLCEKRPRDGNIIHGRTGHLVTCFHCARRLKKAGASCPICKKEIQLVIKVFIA
Target sequence (Q00987 whole entry, looked up): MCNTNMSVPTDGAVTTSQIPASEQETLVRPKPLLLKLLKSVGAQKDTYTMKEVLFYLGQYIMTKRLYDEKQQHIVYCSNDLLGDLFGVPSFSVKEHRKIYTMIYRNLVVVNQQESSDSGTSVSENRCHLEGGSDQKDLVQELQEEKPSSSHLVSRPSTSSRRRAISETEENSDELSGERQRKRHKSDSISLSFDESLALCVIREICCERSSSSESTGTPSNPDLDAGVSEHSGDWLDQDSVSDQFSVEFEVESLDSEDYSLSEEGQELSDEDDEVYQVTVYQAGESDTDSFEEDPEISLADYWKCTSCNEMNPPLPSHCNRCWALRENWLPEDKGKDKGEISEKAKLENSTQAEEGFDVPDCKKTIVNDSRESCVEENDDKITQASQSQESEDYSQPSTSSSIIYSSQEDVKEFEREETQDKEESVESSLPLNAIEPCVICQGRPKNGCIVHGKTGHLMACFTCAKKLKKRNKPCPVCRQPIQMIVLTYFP
T cruzi inh: inhibitors of intracellular T. cruzi growth, primary screen, luminescence, NIH3T3 host cells | T. cruzi beta-gal in NIH3T3, 90 h | inhibition, % (test concentration not listed) | 300,000 tested, 1.4% active | AID 1885, 2009;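 active means mean inhibition across valid replicates above about 55%, limit read from the data; inconclusive means mean below that limit but half or more replicates reach it; inactive means mean below it, under half of replicates reach it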;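 further: signal also drops with host cell toxicity which is not excluded here; higher percent means less beta-gal luminescence so fewer parasites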
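compound dosing = single 50 nL compound addition per well in DMSO | material = NIH/3T3 host cells with β-galactosidase reporter T. cruzi | input = 5,000 host fibroblasts per well | timing = ≥90 h infection period, 3 h prior cell attachment | read-out basis = percent inhibition of parasite-derived β-gal signal | detection = GalScreen β-gal luminescence, detergent lysis, 60 min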
Beta apoptosis: inhibitors of cytokine-induced beta cell apoptosis, primary screen, luminescence | 300,000 tested, 0.8% active | protection from apoptosis, % (concentration not given with the values) | INS-1E cytokine-induced death, ATP luminescence, 48 h; percent of positive-control rescue, neutral wells zero;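 active means Every replicate reaches about 75%, or at least half do and their mean reaches it too, limit read from the data; inconclusive means At least half of replicates reach the limit but their mean does not; inactive means Under half of replicates reach the limit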;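 further: higher means more ATP so stronger rescue from cytokine killing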
Mdm2-MdmX conf: Mdm2-MdmX complex disruptors, retested hits, confirmation, luminescence, single concentration. AID 489028, 2010. 10,000 tested, 55% active. shares compounds with Mdm2 MdmX PPI. inhibition, % at 8 µM. Mdm2-MdmX binding, luminescent assay; in the data active means inhibition above about 40%
Full FLuc ctr: full-length luciferase signal inhibition, confirmation, counter-screen for Mdm2/MdmX interaction inhibitor project, cell-based, single concentration, SaOS-2 | inhibition, % at 8 µM | shares compounds with Mdm2 MdmX PPI | SaOS-2 full-length luciferase counterscreen, luminescence | 6,200 tested, 77% active | AID 504607, 2011;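 active means mean inhibition at 8 µM reaching about 37%, which flags the compound as non-specific, limit read from the data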;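 further: p53-null SaOS-2 cells with luciferase driven by a doxycycline-inducible promoter; compound on cells about two nights before reading with doxycycline added after day one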
Numbers stand for hits; – = inactive; ? = inconclusive; · = not tested or not shown.

SMILES	Calb FLC	SKKanGAS inh	CSC inhib	Mdm2 MdmX PPI	T cruzi inh	Beta apoptosis	Mdm2-MdmX conf	Full FLuc ctr
O=C(N/N=C/c1ccccc1O)c1cccc2ccccc12	–	106	·	53	–	·	53	46
NC(N)=N/N=C/c1ccc(OCc2ccc(Cl)cc2)cc1	111	–	·	98	61	·	–	·
COC1=C(N)C(=O)c2nc(-c3nc(C(=O)O)c(C)c(-c4ccc(OC)c(OC)c4O)c3N)ccc2C1=O	·	·	·	100	·	·	100	–
CCC(C)c1ccccc1N1CC(C(=O)N2CCN(S(=O)(=O)c3cccc([N+](=O)[O-])c3)CC2)CC1=O (configuration not stated)	·	·	·	–	·	·	·	·
COc1ccccc1N1C(=NC(=O)CCc2ccccc2)SC2CS(=O)(=O)CC21 (configuration not stated)	–	–	–	–	–	–	·	·
CCC(=O)Nc1cccc(C(=O)/C=C/c2ccc(F)cc2)c1	?	–	–	89	–	–	48	45
COC(=O)/C(=C1/Oc2cc(C)oc(=O)c2S1)C(F)(F)F	–	–	–	100.2	–	–	99.8	51.0
CN(C(=O)c1cccc(C(F)(F)F)c1)C1CCCc2ccccc21 (configuration not stated)	–	–	–	–	–	–	·	·
CCCCCc1cc(=O)oc2c(C(CCN3CCN(c4ccccc4)CC3)c3ccc4c(c3)OCO4)c(OC)cc(OC)c12 (configuration not stated)	–	–	–	–	–	–	·	·
COc1ccc(CN2CCN(C(=O)C3CCN(S(=O)(=O)c4cccs4)CC3)CC2)c(OC)c1OC	–	–	–	–	–	–	·	·
CCN(CC)C(=O)C1CCCN(C(=O)Nc2ccc(NC(=O)N3CCCC(C(=O)N(CC)CC)C3)cc2)C1 (configuration not stated)	–	–	–	–	–	–	·	·
CCOC(=O)c1c(C)n(C)c2ccc(O)c(CN(C)C)c12	–	–	–	–	–	–	·	·
COc1ccc(-c2cc(C(=O)Nc3ccccc3N3CCOCC3)c3ccccc3n2)cc1OC	–	–	–	53.1	–	–	57.8	75.1
COc1ccc(-c2cc(=O)n(-c3ccc([N+](=O)[O-])cc3)[nH]2)cc1	–	–	126	55	–	–	–	·
Cc1ccc2sc(N(CCCN(C)C)C(=O)c3ccc(S(=O)(=O)N(C)Cc4ccccc4)cc3)nc2c1C	–	–	–	100	60	·	49	46
COc1ccc(-c2ccc([C@H]3[C@H]4C=CC[C@@H](C)[C@@H]4C(=O)N3Cc3ccccc3)c(F)c2)cc1	–	–	–	–	–	–	·	·
COc1ccc(OC)c(C(=O)NC(CC(N)=O)c2ccc(NC(C)C)c([N+](=O)[O-])c2)c1 (configuration not stated)	–	–	–	–	–	–	·	·
Cc1ccc(C)c(NC(=O)Nn2cnnc2)c1	–	–	–	–	–	–	·	·
COc1ccccc1OCCNC(=O)CN1C(=O)NC2(CCCCC2)C1=O	·	·	·	–	·	–	·	·
COc1cccc(CN(C)C(=O)CN2C(=O)NC(c3ccccc3)(c3ccccc3)C2=O)c1OC	·	·	·	–	·	–	·	·
CCOc1ccc(NC(=O)NCCCCc2ccccc2)cc1	–	?	–	50	–	–	–	·
CC1CCCN(C(=O)COC(=O)CNC(=O)c2sc3ccccc3c2Cl)C1 (configuration not stated)	·	·	–	–	·	–	·	·
Cc1ccc(C)n1-c1nn(S(=O)(=O)c2cccc3cccnc23)c2cccc(F)c12	–	–	–	–	–	–	·	·
COc1ccc(C(=O)O/N=C(\N)c2ccccc2)cc1OC	–	–	–	62	–	–	–	·
COc1cc(CNCCN2CCOCC2)ccc1OCc1cccc(Cl)c1	–	–	–	–	–	–	·	·
SMILES	Calb FLC	SKKanGAS inh	CSC inhib	Mdm2 MdmX PPI	T cruzi inh	Beta apoptosis	Mdm2-MdmX conf	Full FLuc ctr
CCn1c(=O)c(C(=O)NCCCO)c(O)c2ccccc21	–	–	–	78.5	–	–	41.2	58.1
COC1(OC)C(/C=C/c2ccc(Cl)cc2)C(C#N)(C#N)C1(OC)OC (configuration not stated)	–	–	–	88	–	–	57	–
O=C(Oc1ccc([N+](=O)[O-])cc1)C1CC(=O)N(c2ccc3c(c2)OCCO3)C1 (configuration not stated)	·	·	–	–	·	–	·	·
COC(=O)[C@@H]1C[C@]2(OC(=O)c3ccccc3)C=CC(=O)C[C@@H]2N1C(=O)OCc1ccccc1	–	–	75.6	94.1	–	–	62.0	–
CCOc1ccccc1OCCC(=O)N1CCN(S(=O)(=O)c2ccccc2[N+](=O)[O-])CC1	·	·	·	62	·	–	–	·
Cc1ccc(Sc2ccc(NC(=O)CCl)cc2)cc1C	–	–	–	81.3	–	–	–	·
COc1ccc(/C=C(\NC(=O)c2ccc(Cl)cc2)C(=O)NCC2CCCO2)cc1OC (configuration not stated)	–	–	·	–	–	–	·	·
CCOc1ccc(N(CC(=O)N/N=C/c2ccccn2)S(=O)(=O)c2ccc(Cl)cc2)cc1	–	·	–	–	·	–	·	·
Cc1ccc(CNC(=O)CSc2nc3c(sc4ccccc43)c(=O)n2CCCN2CCCC2)cc1	–	–	–	51	64	–	48	42
Cn1nnc(NC(=S)NC(=O)c2cccc3ccccc23)n1	–	–	–	–	–	–	·	·
COC(=O)c1c(NC(=O)c2ccc(OC(C)C)cc2)sc2c1CC(C)(C)NC2(C)C	–	–	–	94	?	·	77	–
O=C(C[n+]1ccccc1)N/N=C/c1ccc(Cl)cc1	·	·	·	–	·	–	·	·
CC(=O)Cc1nsc(Nc2ccc(F)cc2)n1	–	·	–	–	·	–	·	·
COc1ccc(CN(C)CC(=O)NCC(=O)Nc2c(C)cccc2C)cc1	·	·	–	–	·	–	·	·
COc1ccccc1N(CC(=O)Nc1ccc(Br)cc1F)S(=O)(=O)c1cccs1	·	·	·	–	·	·	·	·
O=C(Nc1nc2cc3c(cc2s1)OCCO3)c1cccc(N2C(=O)CCC2=O)c1	–	–	–	–	–	–	·	·
O=C(CSc1nnc(-c2cccnc2)n1-c1ccccc1)Nc1ccccc1	–	–	–	50	–	–	–	·
NC(=O)CC(NC(=O)Cc1cccc2ccccc12)c1ccc(NC2CCN(Cc3ccccc3)CC2)c([N+](=O)[O-])c1 (configuration not stated)	–	–	–	55.3	–	·	–	·
O=C(NN=C1CCCC1)c1ccc(O)cc1	–	–	–	–	–	·	·	·
CCN(CC(=O)Nc1ccc2c(c1)OCCO2)C(=O)c1ccc(CS(C)(=O)=O)cc1	·	·	·	–	·	–	·	·
